The nature of test [1]: S. cerevisiae growth inhibition in permissive medium (OD615), pilot counter-assay for S. cerevisiae lifespan shortening project, permissive growth control (AID 705;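 active means growth inhibition above 25% in both replicates, a cutoff set 3 SD above the mean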). The settings on record: OD615, 24 h, at 10 µM, active compounds read high. In short, it runs like this:
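Material: engineered DeaD yeast; compound dosing: one dose 10 µM, DMSO 0.25% final; measure: yeast growth inhibition indicated by reduced 24 h OD615; detection: OD615 turbidity read; incubation: cells pre-grown 4 h, then 24 h compound exposure, 30 °C humidified; medium: permissive synthetic complete medium with raffinose and galactose carbon sources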

Test [2] is described as follows: S. cerevisiae growth inhibition in restrictive medium, OD615, pilot screen, restrictive growth control, yeast lifespan reduction project (AID 706;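 active means growth inhibition above a set limit, 3 SD over mean compound inhibition, in both replicates, cut at about 43% in these data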;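 further: modified DeaD lifespan yeast strain shifted to restrictive glucose medium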). Conditions: OD615, 48 h, at 10 µM, active compounds read high. In short, it runs like this:
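material = engineered S. cerevisiae DeaD strain | medium = glucose-based CSMM-D restrictive medium | times = 4 h pre-incubation, 48 h exposure at 30 °C | technique = OD615 absorbance reading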

Test [3] can be described thus: doxorubicin toxicity protection in MRP-1 cells – H69AR cells, CellTiter-Glo, duplicate, MRP-1 activator project, pilot screen (AID 807;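 active means viability increase at or above a cutoff of the median across tested compounds plus 3 SD, cut at about 8.5% in these data, passing the limit was not always enough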;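 further: compound pretreatment 18-22 h then 72 h combined with doxorubicin; 0% = doxorubicin alone and 100% = vehicle without doxorubicin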). The settings on record: H69AR viability with doxorubicin, CellTiter-Glo luminescence; at 10 µM; active compounds read high.
A short description of test [4]: viability of HCT116 without oncogenic beta-catenin – human colon tumor cells, pilot screen (AID 823;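 active means cell viability at or below a set limit in both duplicate runs, the limit being the all-compound median minus 4 SD, cut at about 23% in these data, passing the limit was not always enough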;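 further: 0% = wells killed by 20 µM Hyamine and 100% = untreated DMSO cell wells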). The settings on record: HCT116 beta-catenin knockout viability, CellTiter-Glo, 60 h; at 10 µM; active compounds read low.
Test [5] can be described thus: viability of PTEN-null HCT116 cells – cell-based, HCT116 clonal line, CellTiter-Glo, pilot screen (AID 824;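 active means viability at or below 27.92% in each of two runs, the all-compound median minus 4 SD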;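 further: 0% = 20 µM Hyamine control and 100% = vehicle cell control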). Conditions: HCT116 PTEN-deleted viability, 60 h, at 10 µM, active compounds read low.
Test [6] can be described thus: RAM pathway blockade in budding yeast – dse1pr::URA3 reporter, 5-FOA selection, pilot screen (AID 869).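 Further: 0% = DMSO wells with no growth and 100% = 10 µM 1-NA-PP1 with full growth; RAM network block rescues cells from 5-FOA so hits raise OD615 growth.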 The settings on record: S. cerevisiae dse1pr::URA3 5-FOA growth, OD615, 2 d; at 10 µM; active compounds read high; strain carries analog-sensitive mutant Cbk1 kinase.
Test [7] in a line: RAM signaling pathway blockade in yeast – S. cerevisiae, Pdr1DBD-CYC8 efflux-inhibited sensitized strain, primary screen (AID 1298;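 active means RAM network inhibition above 8.4% in each of two replicates, 3 SD over the compound average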;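 further: 0% = DMSO untreated cells without growth and 100% = 10 µM 1-NA-PP1 full growth; higher means more yeast growth rescued from 5-FOA killing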). The settings on record: S. cerevisiae cbk1-as DSE1-URA3 strain, 5-FOA growth OD615, 2 d; at 50 µM; active compounds read high.

Unmarked numbers belong to inactive results. Records with an inconclusive call do not appear. Calls of active or inactive are those of the source.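 How the source made its calls, unless noted: active means inhibition over a set limit, the all-compound mean plus 3 SD, in both replicate runs; inconclusive means over that limit in just one replicate run; inactive means at or under that limit in both runs.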

The values below come from PubChem BioAssay.

For the compound `CCCCNC(=O)Nc1cc(C(=O)OC)ccc1C`, the growth inhibition in test [1] was -6.38%; in test [2], -14.2%. The viability increase in test [3] is 0.11%. Besides, the viability was 85.2% in test [4] and 91.4% in test [5]. The inhibition in test [6] was 1.55%. Moreover, the RAM network inhibition in test [7] is 7.5%.

In the case of `O=C1CC(c2ccccc2)CN1C(=O)c1ccccc1` (configuration not stated), the results for the growth inhibition in test [1] and in test [2] were 2.52% and -1.8%, respectively. Moreover, the viability increase in test [3] is 1.53%. Besides, the viability in test [4] was 104%; in test [5], 98.6%. Further, the inhibition in test [6] is 2.67%. For the same compound, in test [7], the RAM network inhibition was 6.11%.

For `CCCC1(C(=O)O)NC(c2ccccc2O)C2C(=O)N(Cc3ccccc3)C(=O)C21` (configuration not stated), the growth inhibition was 7.11% in test [1] and 6.84% in test [2]. Besides, the viability increase in test [3] is -1.02%. In addition, the viability in test [4] was 97.5%; in test [5], 90.8%. Besides, the inhibition in test [6] is 0.45%. For the same compound, in test [7], the RAM network inhibition was 0.88%.

In the case of `CCOc1ccc(NC(=O)c2ccc(N)cc2)cc1`, the growth inhibition in test [1] is -1.98%; in test [2], -14.4%. The viability increase in test [3] was -2.73%. For the same compound, the values for the viability in test [4] and in test [5] were 91.8% and 89.2%, respectively. For the same compound, in test [6], the inhibition was 2.77%. Also, the RAM network inhibition in test [7] is 2.88%.

Take `CCC1(C)OC(=O)N2CCc3c(C)[nH]c4c(C)ccc(c34)C21C` (configuration not stated): the growth inhibition is -14.7% in test [1] and -17.8% in test [2]. In test [3], the viability increase is -1.6%. Also, the viability in test [4] is 95.9%; in test [5], 91.3%. For the same compound, the inhibition in test [6] is 2.15%. Also, the RAM network inhibition in test [7] is 1.06%.

Consider `COc1ccc2c(Cl)c(C(=O)NC3CCS(=O)(=O)C3)sc2c1` (configuration not stated), for which the figures for the growth inhibition in test [1] and in test [2] were 1.61% and -6.69%, respectively. Besides, the viability increase in test [3] was 2.14%. For the same compound, the figures for the viability in test [4] and in test [5] were 93.3% and 99.3%, respectively. Further, the inhibition in test [6] is 1.92%. Moreover, in test [7], the RAM network inhibition was 1.43%.

Take `COc1ccc(C2N(c3cccc(Cl)c3)C(=O)C3CCCN32)cc1` (configuration not stated): the growth inhibition in test [1] is 6.5%; in test [2], 6.72%. The viability increase in test [3] is -2.85%. In addition, the viability in test [4] was 102%; in test [5], 98.1%. Also, in test [6], the inhibition is 0.115%. Besides, the RAM network inhibition in test [7] was -1.65%.

Take `Cc1cc(NC(=O)c2cn(C3CCCCC3)c(=O)c3c2c2ccccc2n3C)no1`: the growth inhibition in test [1] was -5.84%; in test [2], 11.9%. Further, the viability increase in test [3] was -3.21%. Moreover, the viability in test [4] and in test [5] was 71.7% each time. For the same compound, the inhibition in test [6] was 1.8%. For the same compound, the RAM network inhibition in test [7] was 7.54%.

For `COc1ccc(Nc2ccc3c(c2)=NC2(CCCCC2)[N+]=3[O-])cc1`, the growth inhibition in test [1] was -9.92%; in test [2] it was -11.8%. Further, in test [3], the viability increase was -8.28%. In addition, the viability is 2.19% (active) in test [4] and 1.61% (active) in test [5]. Moreover, the inhibition in test [6] is 4.35%. The RAM network inhibition in test [7] is 6.69%.

In the case of `c1cnc(N2CCSCC2)nc1`, the growth inhibition in test [1] was 2.61%; in test [2], 2.42%. Besides, the viability increase in test [3] was -2.73%. Moreover, the viability in test [4] was 104%; in test [5], 101%. Also, the inhibition in test [6] was 0.69%. Also, the RAM network inhibition in test [7] was 3.1%.

Consider `COCCCNC(=O)Cn1nnc(-c2ccc(NC(=O)c3ccc(F)cc3)cc2)n1`, for which the growth inhibition is -9.11% in test [1] and -28.5% in test [2]. Further, in test [3], the viability increase was 0.73%. For the same compound, the viability in test [4] is 99.7%; in test [5], 96.8%. Moreover, the inhibition in test [6] was 0.705%. Also, the RAM network inhibition in test [7] is 4.54%.

As for `Cc1ccccc1C(=O)N1CCC(C(=O)Nc2cccc(F)c2)CC1`, the growth inhibition in test [1] is -7.2%; in test [2], -1.04%. The viability increase in test [3] was -0.02%. Moreover, the viability in test [4] is 98.1%; in test [5] it was 82.7%. Moreover, the inhibition in test [6] is 1.3%. Further, the RAM network inhibition in test [7] was 3.22%.

For the compound `COC(=O)c1ccccc1NC(=O)c1c(O)c2c([nH]c1=O)CCCC2`, the growth inhibition in test [1] was -23.1%; in test [2], -12.7%. Besides, the viability increase in test [3] was -5.62%. Further, the figures for the viability in test [4] and in test [5] were 88.3% and 93%, respectively. In test [6], the inhibition was 1.71%. For the same compound, in test [7], the RAM network inhibition was 1.65%.

As to `COc1ccc(N(CC(=O)NCc2ccco2)S(=O)(=O)c2c(C)nn(C)c2C)cc1`, the growth inhibition was -11% in test [1] and -12.6% in test [2]. In test [3], the viability increase is -4.02%. Moreover, the viability is 89.8% in test [4] and 92.6% in test [5]. In addition, the inhibition in test [6] is 0.185%. Moreover, in test [7], the RAM network inhibition was 0.73%.

In the case of `COC(=O)c1ccccc1NC(=O)c1cc(C2CC2)on1`, the growth inhibition in test [1] was -8.38%; in test [2] it was 4.01%. Further, in test [3], the viability increase is -3.29%. For the same compound, the viability is 91.5% in test [4] and 90.8% in test [5]. For the same compound, in test [6], the inhibition is 1.4%. Also, the RAM network inhibition in test [7] was 5.95%.

Take `CCOc1ccccc1Nc1ncnc2c1cnn2-c1ccccc1`: the growth inhibition was -6.82% in test [1] and -5.11% in test [2]. In test [3], the viability increase is 3.06%. Further, the viability in test [4] was 93.6%; in test [5], 91.1%. For the same compound, in test [6], the inhibition was 2.2%. The RAM network inhibition in test [7] was 5.59%.
